Experimental data: ChEMBL document CHEMBL4368881, “A β-glucuronidase-responsive albumin-binding prodrug programmed for the double release of monomethyl auristatin E” (Medchemcomm, 2018)
Activity calls are given as the source filed them. The rule behind the calls is not given here.

Legend:
LS174T [1] = experiment: Antitumor activity against human LS174T cells xenografted in athymic Balb/c mouse assessed as tumor growth inhibition at 2 mg/kg, iv administered on day 17 and 24; format: functional, organism-based
Procedure, shortened: (§1)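 Eight-week-old male nude mice were implanted subcutaneously in the dorsal flank with 1x10⁶ LS174T cells in PBS/50 % Matrigel (day 0). Mice were randomized into groups of 6 and given iv doses in PBS–2 % DMSO, with a vehicle-injected control group. Tumor length and width were measured by caliper three times weekly; volume = length x width²/2.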

LS174T [2] = experiment: Inhibition of anchorage-independent colony formation in 3D culture of human LS174T cells at 5 nM measured after 3 days by soft agar colony formation assay; format: functional, cell-based
Procedure, shortened: (§2)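 LS174T cells (early passage, <10) were grown in EMEM with 10 % FBS. 20x10³ isolated cells were seeded in 0.35 % agarose over a 0.6 % agarose base layer. Colonies grew for 10 days, with fresh medium every 3 days. They were then treated for 3 days at 5 nM, without or with β-glucuronidase (3700 U/well). Colony size was measured by macroscope imaging; mean ± s.e.m. of 5 independent experiments.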

LS174T [3] = experiment: Inhibition of anchorage-independent colony formation in 3D culture of human LS174T cells at 5 nM measured after 3 days in presence of beta-glucuronidase by soft agar colony formation assay; format: functional, cell-based; procedure, shortened: as §2
[4] = Toxicity in athymic Balb/c mouse xenografted with human LS174T cells assessed as effect on body weight at 2 mg/kg, iv administered on day 17 and 24 measured three times a week; format: organism-based; conditions: in vivo
Procedure, shortened: (§3)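 LS174T subcutaneous xenografts (1x10⁶ cells in PBS/50 % Matrigel) were set up in eight-week-old male nude mice. Groups of 6 received iv injections in PBS–2 % DMSO, with a vehicle control group. Body weight was recorded three times weekly. Mice were euthanized when tumor volume exceeded 2 cm³.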

[5] = Toxicity in athymic Balb/c mouse xenografted with human LS174T cells assessed as effect on body weight at 3 mg/kg, iv administered on day 17 and 24 measured three times a week; format: organism-based; conditions: in vivo; procedure, shortened: as §3
LS174T [6] = experiment: Antitumor activity against human LS174T cells xenografted in athymic Balb/c mouse assessed as tumor growth inhibition at 3 mg/kg, iv administered on day 17 and 24; format: functional, organism-based; procedure, shortened: as §1
Beta-glucuronidase = Beta-glucuronidase (Escherichia coli (strain K12), UniProt P05804); experiment: Prodrug conversion assessed as Escherichia coli beta-glucuronidase mediated MMAE formation after 5 hrs using albumin-conjugated compound by HPLC/HRMS analysis; format: ADME; conditions: isolated protein
Beta-glucuronidase, sequence (P05804 whole entry): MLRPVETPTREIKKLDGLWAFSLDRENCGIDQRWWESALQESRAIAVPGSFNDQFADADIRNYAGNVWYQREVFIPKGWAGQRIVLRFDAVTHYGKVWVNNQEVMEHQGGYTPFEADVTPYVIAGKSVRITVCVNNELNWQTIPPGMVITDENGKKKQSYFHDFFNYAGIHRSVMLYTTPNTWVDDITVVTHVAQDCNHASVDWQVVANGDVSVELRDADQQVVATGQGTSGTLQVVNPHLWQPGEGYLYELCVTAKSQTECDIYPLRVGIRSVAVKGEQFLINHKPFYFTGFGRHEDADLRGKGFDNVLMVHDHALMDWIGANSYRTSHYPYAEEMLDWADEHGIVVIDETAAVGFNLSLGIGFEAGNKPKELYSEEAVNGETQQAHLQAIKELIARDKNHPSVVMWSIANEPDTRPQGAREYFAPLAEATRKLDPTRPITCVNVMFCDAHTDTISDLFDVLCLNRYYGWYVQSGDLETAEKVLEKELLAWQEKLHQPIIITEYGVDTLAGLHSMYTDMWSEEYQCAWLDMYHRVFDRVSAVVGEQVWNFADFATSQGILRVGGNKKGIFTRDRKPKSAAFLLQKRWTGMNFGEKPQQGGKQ
Procedure, shortened: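 Prodrug 0.49 mg.mL-1 was held in 5 % human serum albumin solution at 37 °C for 4 h to form the albumin adduct. The mixture was diluted 1:3 with 0.02 M phosphate buffer (pH 7), then E. coli β-glucuronidase was added. Analysis was by C18 HPLC coupled to ESI-HRMS in positive ion mode.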

Albumin = Albumin (Homo sapiens, UniProt P02768); experiment: Binding affinity to human serum albumin at 0.49 mg/ml after 4 hrs by HPLC/HRMS analysis; conditions: isolated protein
Albumin, sequence (P02768 whole entry): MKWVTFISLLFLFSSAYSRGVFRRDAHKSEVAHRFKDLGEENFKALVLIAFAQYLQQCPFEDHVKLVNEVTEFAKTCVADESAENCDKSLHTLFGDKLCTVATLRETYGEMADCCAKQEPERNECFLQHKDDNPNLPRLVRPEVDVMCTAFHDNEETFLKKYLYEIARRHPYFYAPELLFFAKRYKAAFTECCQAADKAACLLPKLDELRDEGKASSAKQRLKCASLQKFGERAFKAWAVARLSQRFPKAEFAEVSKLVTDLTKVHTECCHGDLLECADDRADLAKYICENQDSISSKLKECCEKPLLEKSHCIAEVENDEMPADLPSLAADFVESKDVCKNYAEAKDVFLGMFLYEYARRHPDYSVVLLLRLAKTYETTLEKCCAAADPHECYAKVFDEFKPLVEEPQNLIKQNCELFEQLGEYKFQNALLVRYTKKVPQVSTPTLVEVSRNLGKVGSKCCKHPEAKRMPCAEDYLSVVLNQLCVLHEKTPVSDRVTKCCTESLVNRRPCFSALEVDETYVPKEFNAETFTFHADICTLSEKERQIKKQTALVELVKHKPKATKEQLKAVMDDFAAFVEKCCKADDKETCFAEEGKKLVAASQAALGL

| Drug metabolism (Beta-glucuronidase) | Activity (Albumin) | Structure (SMILES) | TGI (LS174T [1]) | inhibition (LS174T [2]) | inhibition (LS174T [3]) | Activity [4] | Activity [5] | TGI (LS174T [6]) |
| --- | --- | --- | --- | --- | --- | --- | --- | --- |
|  |  | CC[C@H](C)[C@@H]([C@@H](CC(=O)N1CCC[C@H]1[C@H](OC)[C@@H](C)C(=O)N[C@H](C)[C@@H](O)c1ccccc1)OC)N(C)C(=O)[C@@H](NC(=O)[C@H](C(C)C)N(C)C(=O)OC(Cc1cn(CCOCCOCCOCCOCCOCCOCCOCCOCCOCCOCCNC(=O)CCCCCN2C(=O)C=CC2=O)nn1)c1ccc(O[C@@H]2O[C@H](C(=O)O)[C@@H](O)[C@H](O)[C@H]2O)c([N+](=O)[O-])c1)C(C)C (stereo not given in full) | Active | inactive | Active | Non-Toxic |  |  |
| Metabolite_Detected | Active | CC[C@H](C)[C@@H]([C@@H](CC(=O)N1CCC[C@H]1[C@H](OC)[C@@H](C)C(=O)N[C@H](C)[C@@H](O)c1ccccc1)OC)N(C)C(=O)[C@@H](NC(=O)[C@H](C(C)C)N(C)C(=O)OCc1ccc(NC(=O)OC(Cc2cn(CCOCCOCCOCCOCCOCCOCCOCCOCCOCCOCCNC(=O)CCCCCN3C(=O)C=CC3=O)nn2)c2ccc(O[C@@H]3O[C@H](C(=O)O)[C@@H](O)[C@H](O)[C@H]3O)c([N+](=O)[O-])c2)c(COC(=O)N(C)[C@H](C(=O)N[C@H](C(=O)N(C)[C@@H]([C@@H](C)CC)[C@@H](CC(=O)N2CCC[C@H]2[C@H](OC)[C@@H](C)C(=O)N[C@H](C)[C@@H](O)c2ccccc2)OC)C(C)C)C(C)C)c1)C(C)C (stereo not given in full) |  | inactive | Active |  | Non-Toxic | Active |
